Assay results as given in ChEMBL document CHEMBL3862036, “Biphenyl Pyridazinone Derivatives as Inhaled PDE4 Inhibitors: Structural Biology and Structure-Activity Relationships” (J Med Chem, 2016).

Legend:
[1] = Inhibition of PDE4 in PBMC (unknown origin) assessed as reduction in LPS-induced TNFalpha production incubated for 24 hrs by ELISA; details: Homo sapiens
[2] = Inhibition of PDE4 in human whole blood assessed as reduction in LPS-induced TNFalpha production incubated for 24 hrs by ELISA; format: tissue-based
Summary of the method: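 Human whole blood was preincubated with LPS (final 1 μg/mL) for 10 min at 37 °C with rocking. 200 μL was added to wells holding increasing inhibitor concentrations in 100% DMSO. Plates were incubated 24 h at 37 °C under agitation, then placed on ice, diluted with PBS and centrifuged at 800g, 4 °C, for 15 min before TNF-α measurement.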

Adenosine receptor A1 = target: T1, Adenosine receptor A1 (Homo sapiens, UniProt P30542); test: Antagonist activity at adenosine A1 receptor (unknown origin)
T1 sequence (P30542 whole entry): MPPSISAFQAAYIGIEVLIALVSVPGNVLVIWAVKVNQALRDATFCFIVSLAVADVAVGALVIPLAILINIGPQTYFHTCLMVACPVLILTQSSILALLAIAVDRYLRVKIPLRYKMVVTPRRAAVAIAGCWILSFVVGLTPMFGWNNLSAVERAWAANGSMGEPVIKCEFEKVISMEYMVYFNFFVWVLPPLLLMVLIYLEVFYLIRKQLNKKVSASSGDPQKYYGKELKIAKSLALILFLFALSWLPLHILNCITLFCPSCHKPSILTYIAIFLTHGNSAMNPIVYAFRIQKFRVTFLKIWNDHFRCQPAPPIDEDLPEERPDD

Rattus norvegicus [3] = test: Anti-inflammatory activity in Sprague-Dawley rat assessed as inhibition of LPS-induced neutrophilia at 100 ug/kg, it administered as suspension with Penn-Century micro-sprayer aerosolizer dosed 1 hrs before LPS challenge and measured 5 hrs post dose; format: functional; details: inhaled or nasal
Summary of the method: (§1)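 Suspensions in PBS/0.2% Tween 80 were homogenized, with lower doses made by 1:10 dilutions. 0.2 mL was given intratracheally by MicroSprayer to isoflurane-anesthetized fasted male Sprague-Dawley rats (230–280 g). At 1 or 18 h, rats received nebulized LPS (30 mL of a 1:100 PBS dilution of 100 mg/10 mL stock) over 40 min. Four hours later, BAL neutrophils were counted by flow cytometry.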

Rattus norvegicus [4] = test: Anti-inflammatory activity in Sprague-Dawley rat assessed as inhibition of LPS-induced neutrophilia at 100 ug/kg, it administered as suspension with Penn-Century micro-sprayer aerosolizer dosed 18 hrs before LPS challenge and measured 22 hrs post dose; format: functional; details: inhaled or nasal; summary of the method: as §1
Adenosine receptor A2a = Adenosine receptor A2a (Homo sapiens, UniProt P29274); test: Antagonist activity at adenosine A2a receptor (unknown origin)
Rattus norvegicus [5] = test: Anti-inflammatory activity in Sprague-Dawley rat assessed as inhibition of LPS-induced neutrophilia at 1000 ug/kg, it administered as suspension with Penn-Century micro-sprayer aerosolizer dosed 18 hrs before LPS challenge and measured 22 hrs post dose; format: functional; details: inhaled or nasal; summary of the method: as §1
Rattus norvegicus [6] = test: Anti-inflammatory activity in Sprague-Dawley rat assessed as inhibition of LPS-induced neutrophilia at 10 to 1000 ug/kg, it administered as suspension with Penn-Century micro-sprayer aerosolizer dosed 1 hrs before LPS challenge and measured 5 hrs post dose; format: functional; details: inhaled or nasal; summary of the method: as §1
Adenosine receptor A2b = target: T2, Adenosine receptor A2b (Homo sapiens, UniProt P29275); test: Antagonist activity at adenosine A2b receptor (unknown origin)
T2 sequence (P29275 whole entry): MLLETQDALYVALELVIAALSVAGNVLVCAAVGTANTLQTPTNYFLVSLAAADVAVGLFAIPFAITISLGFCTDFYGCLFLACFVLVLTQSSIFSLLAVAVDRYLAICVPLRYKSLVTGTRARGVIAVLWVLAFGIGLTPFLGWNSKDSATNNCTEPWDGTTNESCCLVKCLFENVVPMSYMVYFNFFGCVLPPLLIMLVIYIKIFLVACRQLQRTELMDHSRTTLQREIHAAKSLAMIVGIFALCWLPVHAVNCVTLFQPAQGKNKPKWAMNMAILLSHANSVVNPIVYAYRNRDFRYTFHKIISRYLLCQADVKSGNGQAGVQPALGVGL

[7] = Drug metabolism in human liver S9 fraction assessed as glucuronidation in presence of PAPS and UDPGA incubated for 20 mins; format: ADME, subcellular; details: read-out: Drug metabolism
Rattus norvegicus [8] = test: Anti-inflammatory activity in Sprague-Dawley rat assessed as inhibition of LPS-induced neutrophilia at 1000 ug/kg, it administered as suspension with Penn-Century micro-sprayer aerosolizer dosed 1 hrs before LPS challenge and measured 5 hrs post dose; format: functional; details: inhaled or nasal; summary of the method: as §1
Rattus norvegicus [9] = test: Anti-inflammatory activity in Sprague-Dawley rat assessed as inhibition of LPS-induced neutrophilia at 25 ug/kg, it administered as suspension with Penn-Century micro-sprayer aerosolizer dosed 1 hrs before LPS challenge and measured 5 hrs post dose; format: functional; details: inhaled or nasal; summary of the method: as §1
Rattus norvegicus [10] = test: Anti-inflammatory activity in Sprague-Dawley rat assessed as inhibition of LPS-induced neutrophilia at 1000 ug/kg, it administered as dry powder with lactose carrier through Penn-Century insufflator dosed 18 hrs before LPS challenge and measured 22 hrs post dose; format: functional
Summary of the method: (§2)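 Compounds were micronized, comixed with lactose, and 5 mg of the mixture was insufflated intratracheally into isoflurane-anesthetized fasted male Sprague-Dawley rats (230–280 g). LPS aerosol (30 mL of a 1:100 PBS dilution of 100 mg/10 mL stock) was nebulized for 40 min at 1 or 18 h post-dose. BAL was taken 4 h later and neutrophils counted by flow cytometry. Controls: lactose alone, lactose+LPS, fluticasone (10% in lactose).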

Rattus norvegicus [11] = test: Anti-inflammatory activity in Sprague-Dawley rat assessed as inhibition of LPS-induced neutrophilia at 1000 ug/kg, it administered as dry powder with lactose carrier through Penn-Century insufflator dosed 1 hrs before LPS challenge and measured 5 hrs post dose; format: functional; summary of the method: as §2
[12] = Pro-inflammatory activity in Sprague-Dawley rat assessed as induction of neutrophilia at 1000 ug/kg, it administered as dry powder with lactose carrier through Penn-Century insufflator; details: in vivo, inhaled_or_intranasal, 1 mg/kg

Sequence of Adenosine receptor A2a (P29274 whole entry): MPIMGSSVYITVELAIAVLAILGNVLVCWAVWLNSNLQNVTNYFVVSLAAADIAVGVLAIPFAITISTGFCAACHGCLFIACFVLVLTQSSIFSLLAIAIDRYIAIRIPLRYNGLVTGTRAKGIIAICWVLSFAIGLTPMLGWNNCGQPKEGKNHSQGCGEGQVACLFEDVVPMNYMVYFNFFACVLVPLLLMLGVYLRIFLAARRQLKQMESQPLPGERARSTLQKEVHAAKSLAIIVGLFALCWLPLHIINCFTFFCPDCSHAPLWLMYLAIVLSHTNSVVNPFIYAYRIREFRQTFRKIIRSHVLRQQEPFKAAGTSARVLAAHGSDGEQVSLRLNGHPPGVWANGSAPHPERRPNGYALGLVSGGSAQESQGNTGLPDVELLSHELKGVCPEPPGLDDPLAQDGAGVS

SMILES | IC50 [1] [nM] | IC50 [2] [nM] | IC50 (Adenosine receptor A1) [nM] | IC50 (Adenosine receptor A2a) [nM] | IC50 (Adenosine receptor A2b) [nM] | inhibition in vivo at 0.025 mg/kg (Rattus norvegicus [9]) [%] | also measured
CCn1nc(-c2cccc(-c3ccc(F)cc3O)c2)cc(NC(=O)Nc2c(Cl)cncc2Cl)c1=O | 1.3 | 202 | – | – | – | – | –
CCn1nc(-c2cccc(-c3cccc(C(=O)NCCC4CCCN4C)c3)c2)cc(NC(=O)Nc2c(Cl)cncc2Cl)c1=O (stereo not given) | 0.19 | 70 | 2 | 5 | – | – | inhibition in vivo at 0.1 mg/kg (Rattus norvegicus [3]): 70%; inhibition in vivo at 0.1 mg/kg (Rattus norvegicus [4]): 57%
CCn1nc(-c2cccc(-c3ccc(CC(=O)O)cc3)c2)cc(NC(=O)Nc2c(Cl)cncc2Cl)c1=O | 0.68 | 257 | 184 | > 1000 | > 1000 | – | inhibition in vivo at 1 mg/kg (Rattus norvegicus [5]): 10%; ED50 (Rattus norvegicus [6]): 0.149 mg/kg; metabolised at 20 min [7]: 32%; inhibition in vivo at 1 mg/kg (Rattus norvegicus [8]): 80%
CCn1nc(-c2cccc(-c3cc(C(=O)NCC[C@H]4CCCN4C)cc(C(=O)NC4CC4)c3)c2)cc(NC(=O)Nc2c(Cl)cncc2Cl)c1=O | 0.3 | – | 399 | > 1000 | 146 | 42 | inhibition in vivo at 0.1 mg/kg (Rattus norvegicus [4]): 37%
CCOc1cc(C(=O)NC2CC2)cc(-c2cccc(-c3cc(NC(=O)Nc4c(Cl)cncc4Cl)c(=O)n(CC)n3)c2)c1 | 0.24 | – | 59 | > 1000 | > 1000 | 26 | –
CCn1nc(-c2cccc(Br)c2)cc(NC(=O)Nc2c(Cl)cncc2Cl)c1=O | 3.7 | – | – | – | – | – | –
CCn1nc(-c2cccc(-c3cc(C(=O)NCCN4CCOCC4)cc(C(=O)NC4CC4)c3)c2)cc(NC(=O)Nc2c(Cl)cncc2Cl)c1=O | – | – | > 1000 | > 1000 | > 1000 | 55 | inhibition in vivo at 0.1 mg/kg (Rattus norvegicus [4]): 29%
CCn1nc(-c2cccc(-c3cc(OCC4CC4)cc(C(=O)NCCN4CCCCC4)c3)c2)cc(NC(=O)Nc2c(Cl)cncc2Cl)c1=O | 0.88 | – | 81 | > 1000 | > 1000 | 60 | –
CCn1nc(-c2cccc(-c3cccc(C(N)=O)c3)c2)cc(NC(=O)Nc2c(Cl)cncc2Cl)c1=O | 0.09 | 67 | – | – | – | – | inhibition in vivo at 1 mg/kg (Rattus norvegicus [5]): 20%; ED50 (Rattus norvegicus [6]): 0.067 mg/kg; inhibition in vivo at 1 mg/kg (Rattus norvegicus [10]): 15%; inhibition in vivo at 1 mg/kg (Rattus norvegicus [11]): 48%
CCn1nc(-c2cccc(-c3cc(C(=O)NCCN4CCCCC4)cc(C(=O)NC4CC4)c3)c2)cc(NC(=O)Nc2c(Cl)cncc2Cl)c1=O | 0.35 | – | > 1000 | > 1000 | 95 | 25 | –
CCn1nc(-c2cccc(-c3cccc(O)c3F)c2)cc(NC(=O)Nc2c(Cl)cncc2Cl)c1=O | 0.8 | – | – | – | – | – | –
CCn1nc(-c2cccc(-c3ccc(O)nc3)c2)cc(NC(=O)Nc2c(Cl)cncc2Cl)c1=O | 1.1 | 100 | – | – | – | – | –
CCn1nc(-c2cccc(-c3cc(C(=O)O)ccc3F)c2)cc(NC(=O)Nc2c(Cl)cncc2Cl)c1=O | 6.6 | – | – | – | – | – | –
CCn1nc(-c2cccc(-c3cccc(C(=O)NC4CC4)c3)c2)cc(NC(=O)Nc2c(Cl)cncc2Cl)c1=O | 0.3 | 69 | 10 | 33 | 120 | – | inhibition in vivo at 1 mg/kg (Rattus norvegicus [5]): 43%; inhibition in vivo at 0.1 mg/kg (Rattus norvegicus [3]): 70%; ED50 (Rattus norvegicus [6]): 0.024 mg/kg; inhibition in vivo at 1 mg/kg (Rattus norvegicus [10]): 42%; inhibition in vivo at 1 mg/kg (Rattus norvegicus [11]): 55%; fold change (FC) [12]: 1
